Assay results from ChEMBL document CHEMBL2062428, “Cyclooxygenase-1-selective inhibitors based on the (E)-2'-des-methyl-sulindac sulfide scaffold” (J Med Chem, 2012).
Calls of active or inactive are those of the source. The calls are words filed in the database; no cut-off is given here.

Key:
[1] = target: T1, Prostaglandin G/H synthase 1 (Ovis aries) (UniProt P05979); assay: Inhibition of ovine COX-1 using [14C] arachidonic acid as substrate at 4 uM preincubated for 17 mins before substrate addition measured after 3 mins by thin-layer chromatographic analysis
T1 sequence (whole entry): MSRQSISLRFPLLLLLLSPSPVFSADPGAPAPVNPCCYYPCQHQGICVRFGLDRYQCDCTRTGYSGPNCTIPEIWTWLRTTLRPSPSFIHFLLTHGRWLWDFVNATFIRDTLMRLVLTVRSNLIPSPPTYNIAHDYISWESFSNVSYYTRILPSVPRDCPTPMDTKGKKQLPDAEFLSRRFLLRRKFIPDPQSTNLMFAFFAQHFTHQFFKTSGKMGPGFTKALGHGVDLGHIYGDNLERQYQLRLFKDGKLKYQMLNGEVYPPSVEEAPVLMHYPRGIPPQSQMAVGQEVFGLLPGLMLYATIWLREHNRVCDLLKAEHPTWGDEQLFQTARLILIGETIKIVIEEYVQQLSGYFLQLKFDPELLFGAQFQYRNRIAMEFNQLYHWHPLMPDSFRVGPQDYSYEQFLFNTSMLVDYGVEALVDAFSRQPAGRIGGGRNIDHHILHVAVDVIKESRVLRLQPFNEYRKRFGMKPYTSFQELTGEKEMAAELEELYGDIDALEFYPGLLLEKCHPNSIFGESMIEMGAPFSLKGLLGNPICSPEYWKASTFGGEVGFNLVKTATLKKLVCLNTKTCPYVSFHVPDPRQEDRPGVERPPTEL
How it was run: (§1)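 Purified ovine COX-1 or murine COX-2 preincubated with a single 4 μM inhibitor concentration for 17 min. […] Reaction quenched; radioactive products extracted and quantified. Mean ± SEM of two experiments.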

[2] = target: T2, Prostaglandin G/H synthase 2 (Mus musculus, UniProt Q05769); assay: Inhibition of mouse COX-2 using [14C] arachidonic acid as substrate preincubated for 17 mins before substrate addition measured after 3 mins by thin-layer chromatographic analysis
T2 sequence (Q05769 whole entry): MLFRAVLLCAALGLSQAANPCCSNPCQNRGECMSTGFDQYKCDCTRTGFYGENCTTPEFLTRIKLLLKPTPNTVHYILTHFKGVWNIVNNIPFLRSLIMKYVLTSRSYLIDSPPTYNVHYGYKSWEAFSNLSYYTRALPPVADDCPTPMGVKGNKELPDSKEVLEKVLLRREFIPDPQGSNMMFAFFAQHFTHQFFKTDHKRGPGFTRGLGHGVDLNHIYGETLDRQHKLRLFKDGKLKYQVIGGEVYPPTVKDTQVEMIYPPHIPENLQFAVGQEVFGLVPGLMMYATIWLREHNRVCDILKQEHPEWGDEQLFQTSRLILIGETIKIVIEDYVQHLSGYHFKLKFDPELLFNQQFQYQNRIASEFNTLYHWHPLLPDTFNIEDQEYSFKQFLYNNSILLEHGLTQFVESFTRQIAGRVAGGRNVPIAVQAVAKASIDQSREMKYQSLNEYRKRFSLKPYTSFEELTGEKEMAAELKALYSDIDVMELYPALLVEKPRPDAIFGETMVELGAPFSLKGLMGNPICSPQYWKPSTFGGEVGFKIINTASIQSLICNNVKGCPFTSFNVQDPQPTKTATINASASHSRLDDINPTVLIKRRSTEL

[3] = target: T3, Prostaglandin G/H synthase 2 (Mus musculus) (UniProt Q05769); assay: Inhibition of mouse COX-2 using [14C] arachidonic acid as substrate at 4 uM preincubated for 17 mins before substrate addition measured after 3 mins by thin-layer chromatographic analysis; how it was run: as §1
T3 sequence (whole entry): T2 sequence (Q05769 whole entry)

OVCAR-3 [4] = assay: Cytotoxicity against human OVCAR3 cells after 2 days by WST1 assay; type: functional, cell-based; details: OVCAR-3, 48 h
How it was run: (§2)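 Viability of human ovarian carcinoma NIH-OVCAR-3 cells, which express COX-1 but no detectable COX-2, after a 2-day compound treatment. Concentrations up to 250 μM tested. EC50 for growth inhibition derived from concentration–response curves.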

[5] = target: T4, Prostaglandin G/H synthase 2 (Homo sapiens) (UniProt P35354); assay: Inhibition of COX-2 in human HNSCC 1483 cells using [14C] arachidonic acid as substrate at 5 uM preincubated for 30 mins before substrate addition measured after 30 mins; type: cell-based
T4 sequence (whole entry): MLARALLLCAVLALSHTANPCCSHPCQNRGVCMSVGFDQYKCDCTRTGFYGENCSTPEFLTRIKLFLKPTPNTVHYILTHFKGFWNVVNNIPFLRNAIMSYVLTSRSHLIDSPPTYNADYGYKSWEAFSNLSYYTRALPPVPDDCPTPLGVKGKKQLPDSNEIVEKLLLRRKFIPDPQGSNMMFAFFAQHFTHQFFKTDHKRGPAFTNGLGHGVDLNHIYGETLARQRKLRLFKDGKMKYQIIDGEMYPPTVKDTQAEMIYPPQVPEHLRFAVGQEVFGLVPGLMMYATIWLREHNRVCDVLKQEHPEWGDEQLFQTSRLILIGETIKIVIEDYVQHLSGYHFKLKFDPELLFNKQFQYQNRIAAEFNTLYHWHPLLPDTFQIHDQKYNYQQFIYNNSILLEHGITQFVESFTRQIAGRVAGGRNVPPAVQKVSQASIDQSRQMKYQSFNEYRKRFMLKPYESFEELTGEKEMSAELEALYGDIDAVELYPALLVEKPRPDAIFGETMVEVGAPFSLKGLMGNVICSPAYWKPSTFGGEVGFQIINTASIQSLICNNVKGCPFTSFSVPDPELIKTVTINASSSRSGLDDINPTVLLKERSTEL

MDA-MB-231 = assay: Cytotoxicity against human MDA-MB-231 cells after 48 hrs by WST1 assay; type: functional, cell-based; details: MDA-MB-231, 48 h
[6] = target: T5, Prostaglandin G/H synthase 1 (Ovis aries, UniProt P05979); assay: Inhibition of ovine COX-1 using [14C] arachidonic acid as substrate preincubated for 17 mins before substrate addition measured after 3 mins by thin-layer chromatographic analysis
T5 sequence (P05979 whole entry): T1 sequence (whole entry)

[7] = target: T1, Prostaglandin G/H synthase 1 (Ovis aries); assay: Inhibition of ovine COX-1 using [14C] arachidonic acid as substrate at 25 uM preincubated for 17 mins before substrate addition measured after 3 mins by thin-layer chromatographic analysis
OVCAR-3 [8] = assay: Cytotoxicity against human OVCAR3 cells growth inhibition up to 250 uM after 2 days by WST1 assay; type: functional, cell-based; how it was run: as §2

Structure (SMILES)	inhibition [1]	inhibition [3]	further results
O=C(O)CC1=C/C(=C\c2ccc(-c3ccccc3)cc2)c2ccc(F)cc21	75%	1%	IC50 [2]: > 4 µM; EC50 (OVCAR-3 [4]): 132 µM; inhibition [5]: inactive; EC50 (MDA-MB-231): 141 µM; IC50 [6]: 0.57 µM
CC(C)(C(=O)O)C1=C/C(=C\c2ccc(-c3ccccc3)cc2)c2ccc(F)cc21	58%		IC50 [6]: 2.2 µM
CCOC(=O)CC1=C/C(=C\c2ccc(-c3ccccc3)cc2)c2ccc(F)cc21	64%	28%	IC50 [6]: 1.1 µM
CC1=C(CC(=O)O)c2cc(F)ccc2/C1=C/c1ccc([S+](C)[O-])cc1 (configuration not stated) [SULINDAC SULFOXIDE]			EC50 (OVCAR-3 [4]): 210 µM
CSc1ccc(/C=C2\C=C(CC(=O)O)c3cc(F)ccc32)cc1	65%	10%	EC50 (OVCAR-3 [4]): 223 µM; inhibition [5]: inactive
COc1ccc2c(c1)C(CC(=O)O)=C/C2=C\c1ccc(SC)cc1			inhibition [7]: 19%
CSc1ccc(/C=C2\C=C(CC(=O)NS(=O)(=O)C(F)(F)F)c3cc(F)ccc32)cc1	65%	15%	EC50 (MDA-MB-231): 215 µM
CCOC(=O)C(C)(C)C1=C/C(=C\c2ccc3c(c2)Cc2ccccc2-3)c2ccc(F)cc21	34%	18%	
CSc1ccc(/C=C2\C=C(CC(=O)NS(=O)(=O)c3ccc(Br)cc3)c3cc(F)ccc32)cc1	40%	30%	
O=C(O)CC1=C/C(=C\c2cccc3cccnc23)c2ccc(F)cc21	51%	0%	
CCOC(=O)C(C)(C)C1=C/C(=C\c2ccc(-c3ccc(F)cc3)cc2)c2ccc(F)cc21	10%	0%	
CSc1ccc(/C=C2\C=C(CC(=O)NS(=O)(=O)c3ccc4ccccc4c3)c3cc(F)ccc32)cc1	74%	26%	
O=C(O)CC1=C/C(=C\c2cnc(C3CCCCC3)nc2)c2ccc(F)cc21	45%	25%	
O=C(O)CC1=C/C(=C\c2ccc(C(=O)O)cc2)c2ccc(F)cc21	43%	0%	
CSc1ccc(/C=C2\C=C(CC(=O)NS(=O)(=O)c3ccc(Cl)s3)c3cc(F)ccc32)cc1	59%	34%	
O=C(O)CC1=C/C(=C\c2ccc(SC(F)(F)F)cc2)c2ccc(F)cc21	77%	35%	
O=C(O)CC1=C/C(=C\c2ccc(F)c3ccccc23)c2ccc(F)cc21	61%	22%	
O=C(O)CC1=C/C(=C\c2ccc(-c3ccccc3)c(F)c2)c2ccc(F)cc21	44%	34%	
CSc1ccc(/C=C2/C(C)=C(CC(=O)O)c3cc(F)ccc32)cc1 [SULINDAC SULFIDE]			EC50 (MDA-MB-231): 209 µM; growth inhibition (GI) (OVCAR-3 [8]): inactive
O=C(O)CC1=C/C(=C\c2ccc3nccnc3c2)c2ccc(F)cc21	31%	29%	
